According to PubChem BioAssay:
Inconclusive results are not listed.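 The calls were made as follows, unless noted: active = growth inhibition above 25% in both replicates, a cutoff set 3 SD above the mean; inconclusive = above 25% in only one replicate; inactive = the rest.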

Columns and labels:
[1] = OD615 S. cerevisiae growth inhibition, permissive medium, pilot counter-assay, permissive growth control for S. cerevisiae lifespan shortening project (AID 705); conditions: OD615, 24 h, at 10 µM, hits give high values
Summary of the method: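 System: engineered DeaD yeast; Medium: permissive raffinose/galactose medium; Compound dosing: 10 µM single dose, 0.25% DMSO; Incubation: 4 h cell pre-growth, 24 h exposure at 30 °C; Technique: OD at 615 nm; Evaluation: growth inhibition from lowered OD615 after 24 h.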

[2] = Restrictive medium S. cerevisiae growth inhibition, OD615, pilot screen of yeast lifespan reduction project, restrictive growth control (AID 706;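 active = growth inhibition above a set limit, 3 SD over mean compound inhibition, in both replicates, cut at about 43% in these data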;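 also: modified DeaD lifespan yeast strain shifted to restrictive glucose medium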); conditions: OD615, 48 h, at 10 µM, hits give high values
Summary of the method: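 Material: modified S. cerevisiae; buffer or medium: CSMM-D glucose medium; doses: one concentration, 10 µM final, 0.25% DMSO; incubation: 48 h compound exposure at 30 °C; detection: optical density at 615 nm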

[3] = viability gain of MRP-1-high H69AR cells under doxorubicin, pilot screen, MRP-1 activator project, CellTiter-Glo, duplicate (AID 807;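 active = viability increase at or above a cutoff of the median across tested compounds plus 3 SD, cut at about 8.5% in these data, passing the limit was not always enough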;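 also: compound pretreatment 18-22 h then 72 h combined with doxorubicin; 0% = doxorubicin alone and 100% = vehicle without doxorubicin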); conditions: H69AR viability with doxorubicin, CellTiter-Glo luminescence; at 10 µM; hits give high values
[4] = growth suppression of beta-catenin knockout HCT116, pilot screen, human colon tumor cells (AID 823;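 active = cell viability at or below a set limit in both duplicate runs, the limit being the all-compound median minus 4 SD, cut at about 23% in these data, passing the limit was not always enough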;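 also: 0% = wells killed by 20 µM Hyamine and 100% = untreated DMSO cell wells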); conditions: CellTiter-Glo, 60 h, at 10 µM, hits give low values
[5] = growth suppression of PTEN-deleted HCT116, pilot screen, cell-based, HCT116 clonal line, CellTiter-Glo (AID 824;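 active = viability at or below 27.92% in each of two runs, the all-compound median minus 4 SD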;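 also: 0% = 20 µM Hyamine control and 100% = vehicle cell control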); conditions: 60 h, at 10 µM, hits give low values
[6] = inhibitors of the yeast RAM network, pilot screen, dse1pr::URA3 reporter, 5-FOA selection (AID 869;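 active = inhibition over a set limit, the all-compound mean plus 3 SD, in both replicate runs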;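 also: 0% = DMSO wells with no growth and 100% = 10 µM 1-NA-PP1 with full growth; RAM network block rescues cells from 5-FOA so hits raise OD615 growth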); conditions: S. cerevisiae dse1pr::URA3 5-FOA growth, OD615, 2 d; at 10 µM; hits give high values; strain carries analog-sensitive mutant Cbk1 kinase
[7] = RAM signaling pathway blockade in yeast – S. cerevisiae, Pdr1DBD-CYC8 efflux-inhibited sensitized strain, primary screen (AID 1298;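 active = RAM network inhibition above 8.4% in each of two replicates, 3 SD over the compound average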;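 also: 0% = DMSO untreated cells without growth and 100% = 10 µM 1-NA-PP1 full growth; higher means more yeast growth rescued from 5-FOA killing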); conditions: S. cerevisiae cbk1-as DSE1-URA3 strain, 5-FOA growth OD615, 2 d; at 50 µM; hits give high values

O=C(NCc1ccco1)c1ccc(Br)c(S(=O)(=O)N2CCCCC2)c1
inactive: growth inhibition [1] 2.44% | growth inhibition [2] -6.06% | viability increase [3] -2.69% | viability [4] 88.8% | viability [5] 88.1% | inhibition [6] 2.61% | RAM network inhibition [7] 4.59%

O=C(NCc1ccccc1)c1ccc(CN2CCOCC2)cc1
inactive: growth inhibition [1] 7.58% | growth inhibition [2] 2.15% | viability increase [3] -0.24% | viability [4] 100% | viability [5] 104% | inhibition [6] 0.89% | RAM network inhibition [7] 9.41%

CCCN1CCN(C(=O)C2CCN(S(=O)(=O)c3ccc4c(c3)oc(=O)n4C)CC2)CC1
inactive: growth inhibition [1] -6.11% | growth inhibition [2] -13.9% | viability increase [3] -0.29% | viability [4] 108% | viability [5] 98.5% | inhibition [6] 3.06% | RAM network inhibition [7] -1.87%

CCNC(=O)CN(Cc1ccccc1)S(=O)(=O)c1ccccc1
inactive: growth inhibition [1] -5.21% | growth inhibition [2] 13.1% | viability increase [3] 0.61% | viability [4] 89.3% | viability [5] 104% | inhibition [6] 0.615% | RAM network inhibition [7] 1.94%

CCCCNC(=O)c1cc(-c2ccc(OC)c(OC)c2)on1
inactive: growth inhibition [1] 0.455% | growth inhibition [2] 5.25% | viability increase [3] 2.07% | viability [4] 104% | viability [5] 96.9% | inhibition [6] -0.37% | RAM network inhibition [7] -0.26%

CCCC(c1c(C)n(C)n(-c2ccccc2)c1=O)c1c(C)n(C)n(-c2ccccc2)c1=O
inactive: growth inhibition [1] -9.58% | growth inhibition [2] -13.4% | viability increase [3] -1.18% | viability [4] 90.2% | viability [5] 103% | inhibition [6] 1.16% | RAM network inhibition [7] 4.48%

COc1ccc(C(=O)NCCSCc2ccco2)cc1OC
inactive: growth inhibition [1] -9.5% | growth inhibition [2] 5.73% | viability increase [3] -4.86% | viability [4] 98.2% | viability [5] 95.6% | inhibition [6] 1% | RAM network inhibition [7] 5.47%

COc1ccc(C2C=C(c3ccccc3)Nc3nnnn32)cc1 (stereo unspecified)
inactive: growth inhibition [1] -5.09% | growth inhibition [2] 5.53% | viability increase [3] 0.19% | viability [4] 95.3% | viability [5] 90.3% | inhibition [6] 0.855% | RAM network inhibition [7] 5.93%

O=C(Nc1ccccc1O)c1ccccc1O
inactive: growth inhibition [1] -9.29% | growth inhibition [2] 2.25% | viability increase [3] -3.07% | viability [4] 75.1% | viability [5] 63.3% | inhibition [6] -0.42% | RAM network inhibition [7] -1.84%

CCOC(=O)COC(=O)c1ccc(O)cc1
inactive: growth inhibition [1] -4.13% | growth inhibition [2] -13.5% | viability increase [3] -0.28% | viability [4] 93% | viability [5] 97.8% | inhibition [6] 1.47% | RAM network inhibition [7] 0.37%

CCn1c2ccccc2c2cc(NC(=O)c3ccco3)ccc21
inactive: growth inhibition [1] -4.29% | growth inhibition [2] -0.22% | viability increase [3] -3.74% | viability [4] 96.1% | viability [5] 93% | inhibition [6] 0.345% | RAM network inhibition [7] 0.96%

O=C(CSc1nnc(Cc2cc(=O)[nH]c(=O)[nH]2)n1-c1ccc(Cl)cc1)NC1CCCC1
inactive: growth inhibition [1] -14.1% | growth inhibition [2] -17.7% | viability increase [3] -0.76% | viability [4] 108% | viability [5] 104% | inhibition [6] 1.92% | RAM network inhibition [7] 0.32%

O=C(CSc1nnc(-c2cccnc2)n1Cc1ccco1)c1ccc(Br)cc1
inactive: growth inhibition [1] 1.25% | growth inhibition [2] 32.4% | viability increase [3] -1.99% | viability [4] 79.9% | viability [5] 86.8% | inhibition [6] 0.005% | RAM network inhibition [7] 10%

Cc1ccc(S(=O)(=O)NCCCN2CCOCC2)c(C)c1
inactive: growth inhibition [1] -5.02% | growth inhibition [2] -7.8% | viability increase [3] -1.19% | viability [4] 96.8% | viability [5] 95.5% | inhibition [6] 2.29% | RAM network inhibition [7] 5.89%

COc1ccc(Cl)cc1C(=O)Nc1cc(=O)n(C)c(=O)n1C
inactive: growth inhibition [1] -16.1% | growth inhibition [2] -29.6% | viability increase [3] -1.06% | viability [4] 102% | viability [5] 99.1% | inhibition [6] 1.71% | RAM network inhibition [7] 2.2%

CN(C)CCCNCCCNC(=O)/C(=N\O)c1ccccn1
inactive: growth inhibition [1] -3.34% | growth inhibition [2] -2.4% | viability increase [3] 1.1% | viability [4] 93.3% | viability [5] 105% | inhibition [6] 1.53% | RAM network inhibition [7] 2.45%

CCC(CC)C(=O)Nc1cc(C)c2c(=O)oc3ccccc3c2n1
inactive: growth inhibition [1] -17.2% | growth inhibition [2] -12.2% | viability increase [3] -5.01% | viability [4] 62.5% | viability [5] 64.2% | inhibition [6] 2.33% | RAM network inhibition [7] 9.87%

COc1c2c(nc3ccccc13)OC(C(C)(O)COC(C)=O)C2 (stereo unspecified)
inactive: growth inhibition [1] -2.59% | growth inhibition [2] 5.38% | viability increase [3] -1.44% | viability [4] 98.6% | viability [5] 95.7% | inhibition [6] 0.275% | RAM network inhibition [7] 1.41%

C=CCSC1=N/C(=C\c2ccc(C)o2)C(=O)S1
inactive: growth inhibition [1] -9.79% | growth inhibition [2] -6.84% | viability increase [3] -3.69% | viability [4] 101% | viability [5] 98.6% | inhibition [6] 1.58% | RAM network inhibition [7] 2.06%

CCCSc1nc2c(cnn2-c2ccc(F)cc2)c(=O)[nH]1
inactive: growth inhibition [1] -5.3% | growth inhibition [2] -3.29% | viability increase [3] -2.46% | viability [4] 95% | viability [5] 94.7% | inhibition [6] 0.82% | RAM network inhibition [7] 2.71%

O=C(Nc1cccnc1)c1ccccc1F
inactive: growth inhibition [1] -7.93% | growth inhibition [2] 4.54% | viability increase [3] -0.03% | viability [4] 103% | viability [5] 103% | inhibition [6] 0.88% | RAM network inhibition [7] 2.95%

COc1ccc(-c2nc(CS(=O)CC(=O)NCc3ccco3)c(C)o2)cc1OC (stereo unspecified)
inactive: growth inhibition [1] 1.38% | growth inhibition [2] -5.82% | viability increase [3] -4.57% | viability [4] 83.4% | viability [5] 84.6% | inhibition [6] 0.205% | RAM network inhibition [7] 4.18%

O=C(N1CCN(c2ccc(F)cc2)CC1)C12CC3CC(CC(C3)C1)C2
inactive: growth inhibition [1] -15.7% | growth inhibition [2] -5.23% | viability increase [3] -0.18% | viability [4] 84.1% | viability [5] 83.6% | inhibition [6] 0.94% | RAM network inhibition [7] 11.5%

Clc1ccccc1N1CCN(c2ncnc3nc[nH]c23)CC1
inactive: growth inhibition [1] 7.42% | growth inhibition [2] -4.18% | viability increase [3] -1.4% | viability [4] 95% | viability [5] 95.7% | inhibition [6] 4.08% | RAM network inhibition [7] 5.77%

CCSc1sccc1C1C(C#N)=C(N)N(c2cccnc2)C2=C1C(=O)CC(C)(C)C2 (stereo unspecified)
inactive: growth inhibition [1] -14.3% | growth inhibition [2] -6.69% | viability increase [3] -6.56% | viability [4] 92.1% | viability [5] 93.2% | inhibition [6] 0.9% | RAM network inhibition [7] 12.4%

OCC1(C2=NOC(O)(C(F)(F)F)C2)CCCCC1 (stereo unspecified)
inactive: growth inhibition [1] -7.57% | growth inhibition [2] -22.3% | viability increase [3] 1.19% | viability [4] 101% | viability [5] 101% | inhibition [6] 2.09% | RAM network inhibition [7] 3.18%

N#C/C(=C(/O)CN1C(=O)c2ccccc2C1=O)c1nc2ccccc2[nH]1
inactive: growth inhibition [1] -9.93% | growth inhibition [2] -4.08% | viability increase [3] 0.55% | viability [4] 100% | viability [5] 94.4% | inhibition [6] 4.51% | RAM network inhibition [7] 4.04%

CCOC(=O)C(CCC#N)(CCC#N)C(=O)OCC
inactive: growth inhibition [1] -11.9% | growth inhibition [2] -5.42% | viability increase [3] -0.16% | viability [4] 95.9% | viability [5] 102% | inhibition [6] 0.445% | RAM network inhibition [7] 5.31%

OC(COc1ccc2ccccc2c1)CN1CCN(c2ccc(F)cc2)CC1 (stereo unspecified)
inactive: growth inhibition [1] 3.06% | growth inhibition [2] -5.26% | viability increase [3] -4.36% | viability [4] 81.7% | viability [5] 84.4% | inhibition [6] 1.09% | RAM network inhibition [7] 1.23%

Cc1cccc(C)c1NC(=O)C1(NC(=O)c2cnccn2)CCCCC1
inactive: growth inhibition [1] -12.1% | growth inhibition [2] 0.045% | viability increase [3] -2.5% | viability [4] 98.4% | viability [5] 95.1% | inhibition [6] 1.21% | RAM network inhibition [7] 0.32%

O=C1CC(c2nc3ccccc3[nH]2)CN1Cc1ccccc1 (stereo unspecified)
inactive: growth inhibition [1] -0.355% | growth inhibition [2] -0.09% | viability increase [3] -1.02% | viability [4] 101% | viability [5] 95% | inhibition [6] 1.07% | RAM network inhibition [7] 0.96%

CCC(=O)Nc1nnc(-c2ccco2)o1
inactive: growth inhibition [1] -3.92% | growth inhibition [2] -4.75% | viability increase [3] -0.45% | viability [4] 93.8% | viability [5] 102% | inhibition [6] 0.105% | RAM network inhibition [7] 4.9%

CC1=C(C(=O)OC2CCCCCCC2)C(c2ccc(O)cc2)NC(=O)N1 (stereo unspecified)
inactive: growth inhibition [1] -3.17% | growth inhibition [2] 4.04% | viability increase [3] -0.32% | viability [4] 73.8% | viability [5] 72% | inhibition [6] 1.85% | RAM network inhibition [7] 3.65%
